Experimental findings from ChEMBL document CHEMBL4385626, “SAR optimization studies on modified salicylamides as a potential treatment for acute myeloid leukemia through inhibition of the CREB pathway” (Bioorg Med Chem Lett, 2019) are described below.

pIC50: −log10 of the molar value.

Type in all cases: functional, cell-based
Assay [1] concerns HL-60. The assay is described as follows: Cytotoxicity against human HL60 cells incubated for 3 days by CellTiter-Glo luminescent assay. The settings on record: HL-60, 72 h. In short, it runs like this: (§1)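 CellTiter-Glo viability read-out on leukemia cell lines. IC50 reported as the average of triplicates.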
The subject of assay [2] is KG-1. The assay is described as follows: Cytotoxicity against human KG1 cells incubated for 3 days by CellTiter-Glo luminescent assay. Particulars: KG-1, 72 h. The method in brief:
as §1

Assay [3] deals with Jurkat. The assay is described as follows: Cytotoxicity against human Jurkat cells incubated for 3 days by CellTiter-Glo luminescent assay. Particulars: 72 h. The method in brief:
as §1

The test system of assay [4] is NALM-6. The assay is described as follows: Cytotoxicity against human NALM6 cells incubated for 3 days by CellTiter-Glo luminescent assay. The settings on record: NALM-6, 72 h. The method in brief: as §1

As for `O=C(Nc1ccc(C(F)(F)F)cc1)c1cc(Cl)c(-c2ccccc2)cc1O`, the pIC50 in assay [1] was 6.31; in assay [2], 6.11; in assay [3] it was 5.94; in assay [4], 6.10.
Taken in the same sequence, the figures for `Cc1cc(C#N)ccc1NC(=O)c1ccc2cccnc2c1O` were 6.15, 5.49, 6.57 and 6.64.
Turning to `N#Cc1cc(Cl)ccc1NC(=O)c1ccc2cccnc2c1O`, the pIC50 in assay [1] was 6.10; in assay [2], 5.45; in assay [3] it was 6.77; in assay [4], 6.55.
Regarding `O=C(Nc1ccc(C(F)(F)F)cc1)c1ccc(Cl)cc1O`, the pIC50 in assay [1] was 6.20; in assay [2], 6.24; in assay [3] it was 6.17; in assay [4], 5.93.
As for `O=C(Nc1cc(C(F)(F)F)cc(C(F)(F)F)c1)c1cc(Cl)c(-c2ccccc2)cc1O`, the pIC50 is 6.10 in assay [1], 6.37 in assay [2], 6.27 in assay [3] and 6.25 in assay [4].
Consider `N#Cc1ccc(NC(=O)c2cc(Br)c3cccnc3c2O)cc1`, for which the pIC50 was 6.48 in assay [1], 6.64 in assay [3] and 6.68 in assay [4].
For `N#Cc1ccc(NC(=O)c2c(O)cccc2F)cc1`, the pIC50 in assay [1] and in assay [2] was below 5.00 throughout.
In the case of `O=C(Nc1ccc(C(F)(F)F)cc1)c1ccc2cccnc2c1O`, the pIC50 in assay [1] was 6.17; in assay [2], 5.45; in assay [3], 6.26; in assay [4], 6.42.
Consider `N#Cc1ccc(NC(=O)c2cc(-c3ccccc3)ccc2O)cc1`, for which the pIC50 in assay [1] was 5.87; in assay [2], 5.89.
The matching figures for `N#Cc1ccc(Nc2n[nH]c3ccccc23)cc1`: below 5.00 and below 5.00.
As for `O=C(Nc1ccc(OC(F)(F)F)c(Cl)c1)c1ccc(C(F)(F)F)cc1O`, the pIC50 is 6.42 in assay [1], 6.19 in assay [2], 6.10 in assay [3] and 6.02 in assay [4].
Take `O=C(Nc1ccc(C(F)(F)F)cc1)c1cc(Br)c(-c2ccccc2)cc1O`: the pIC50 in assay [1] was 6.27; in assay [2] it was 6.40; in assay [3], 6.13; in assay [4], 6.00.
Regarding `CC(=O)Oc1cc2ccccc2cc1C(=O)Nc1ccc(C#N)cc1`, the pIC50 in assay [1] and in assay [2] was 5.77 in each case.
On to `O=C(Nc1ccc(C(F)(F)F)cc1)c1cc(Br)c(F)cc1O`, for which the pIC50 in assay [1] is 6.35; in assay [2], 6.09; in assay [3], 6.06; in assay [4], 5.89.
Taken in the same sequence, the figures for `O=C(Nc1cc(C(F)(F)F)cc(C(F)(F)F)c1)c1cc(Cl)ccc1O` [IMD-0354] were 6.80, 6.30, 6.32 and 6.20.
As to `O=C(Nc1ccc(C(F)(F)F)cc1)c1cc(F)ccc1O`, the pIC50 in assay [1] is 6.31; in assay [2], 5.77; in assay [3], 6.24; in assay [4], 5.68.
With `N#Cc1ccc(NC(=O)c2cc(C(F)(F)F)ccc2O)cc1`, the figures for the pIC50 in assay [1] and in assay [2] were 5.51 and 5.32, respectively.
For the compound `O=C(Nc1cc(Cl)cc(Cl)c1)c1cc(F)ccc1O`, the pIC50 in assay [1] was 6.22; in assay [2], 6.11; in assay [3], 6.15; in assay [4], 5.84.
In the case of `N#Cc1ccc(NC(=O)c2ccc(Cl)cc2O)cc1`, the negative logarithm of the IC50 (pIC50) in assay [1] is 5.89; in assay [2], 5.72.
Taken in the same sequence, the figures for `N#Cc1ccc(NC(=O)c2ccc(-c3ccncc3)cc2O)cc1` were 5.15 and 5.05.
Turning to `O=C(Nc1ccc(C(F)(F)F)cc1)c1cc(Br)ccc1O`, the pIC50 is 6.24 in assay [1], 6.21 in assay [2], 6.21 in assay [3] and 5.96 in assay [4].
In the case of `CS(=O)(=O)Nc1ccc(Cl)cc1C(=O)Nc1ccc(C#N)cc1`, the pIC50 in assay [1] and in assay [2] was below 5.00 in each case.
In the case of `O=C(Nc1ccc(C(F)(F)F)c(Cl)c1)c1cc(Cl)ccc1O`, the pIC50 in assay [1] was 6.34; in assay [2] it was 6.35; in assay [3] it was 6.16; in assay [4], 5.91.
For `N#Cc1ccc(NC(=O)c2c(O)ccc3ccccc23)cc1`, the pIC50 in assay [1] was 5.35; in assay [2] it was 5.42.
Consider `O=C(Nc1ccc(OC(F)(F)F)c(Cl)c1)c1cc(Cl)ccc1O`, for which the pIC50 in assay [1] is 6.35; in assay [2], 6.34; in assay [3], 6.08; in assay [4] it was 5.98.
On to `O=C(Nc1ccc(OC(F)(F)F)cc1Cl)c1cc(Cl)ccc1O`, for which the pIC50 is 6.19 in assay [1], 6.21 in assay [2], 6.06 in assay [3] and 5.87 in assay [4].
Taken in the same sequence, the figures for `O=C(Nc1ccc(Cl)cc1Cl)c1ccc2cccnc2c1O` were 6.21, 5.45, 6.37 and 6.35.
With `O=C(Nc1ccc(Cl)c(Br)c1)c1cc(Cl)ccc1O`, the pIC50 was 6.11 in assay [1], 6.17 in assay [2], 5.87 in assay [3] and 5.51 in assay [4].
In the case of `Cc1ccc(O)c(C(=O)Nc2ccc(C#N)cc2)c1`, the pIC50 is 5.41 in assay [1] and 5.47 in assay [2].
For `O=C(Nc1cc(C(F)(F)F)cc(C(F)(F)F)c1)c1ccc(-c2ccccc2)cc1O`, the pIC50 in assay [1] was 5.94; in assay [2], 6.07; in assay [3], 5.91; in assay [4] it was 5.80.
With `N#Cc1ccc(NC(=O)c2ccc3cccnc3c2O)c(C#N)c1`, the pIC50 was 6.05 in assay [1], 5.42 in assay [2], 6.57 in assay [3] and 6.46 in assay [4].
Regarding `COc1cccc(C(=O)Nc2ccc(C#N)cc2)c1O`, the pIC50 in assay [1] and in assay [2] was below 5.00 throughout.
`N#Cc1ccc(NC(=O)c2cccc3cc[nH]c23)cc1`: the pIC50 in assay [1] and in assay [2] was below 5.00 in each case.
Regarding `N#Cc1ccc(NC(=O)c2cc(F)ccc2O)cc1`, the pIC50 in assay [1] was 5.85; in assay [2] it was 5.57.
For the compound `N#Cc1ccc(NC(=O)c2cc(Br)c(-c3ccccc3)cc2O)cc1`, the values for the pIC50 in assay [1] and in assay [2] were 6.15 and 6.07, respectively.
Take `O=C(Nc1ccc(C(F)(F)F)cc1)c1ccc(Br)cc1O`: the pIC50 in assay [1] was 6.44; in assay [2] it was 6.47; in assay [3], 6.30; in assay [4], 6.16.
For `O=C(Nc1ccc(Cl)cc1)c1ccc2cccnc2c1O`, the pIC50 was 6.20 in assay [1], 5.48 in assay [2], 6.29 in assay [3] and 6.42 in assay [4].
As for `O=C(Nc1ccccc1)c1cc(F)ccc1O`, the pIC50 in assay [1] and in assay [2] was below 5.00 throughout.
As for `COc1ccc(C(=O)Nc2ccc(C#N)cc2)c(O)c1`, the pIC50 was 5.26 in assay [1] and 5.27 in assay [2].
The matching figures for `N#Cc1ccc(NC(=O)c2cc(Cc3ccccc3)ccc2O)cc1`: 5.76 and 5.71.
For the compound `N#Cc1ccc(NC(=O)c2ccc(-c3cccnc3)cc2O)cc1`, the pIC50 was 5.18 in assay [1] and 5.10 in assay [2].
Regarding `Cc1cccc(C(=O)Nc2ccc(C#N)cc2)c1O`, the pIC50 is below 5.00 in assay [1] and 5.05 in assay [2].
As for `N#Cc1ccc(NC(=O)c2cc(-c3cccnc3)ccc2O)cc1`, the pIC50 in assay [1] is 5.10; in assay [2] it was 5.08.
On to `Cc1cccc(O)c1C(=O)Nc1ccc(C#N)cc1`, for which the pIC50 was 5.16 in assay [1] and 5.10 in assay [2].
The matching figures for `N#Cc1ccc(CC(=O)c2cc(F)ccc2O)cc1`: below 5.00 and below 5.00.
In the case of `N#Cc1ccc(NC(=O)c2ccc(F)cc2O)cc1`, the pIC50 is 5.86 in assay [1] and 5.50 in assay [2].
Taken in the same sequence, the figures for `N#Cc1ccc(NC(=O)c2cccc(Br)c2O)cc1` were 5.54 and 5.49.
Take `N#Cc1ccc(NC(=O)c2ccc[nH]c2=O)cc1`: the pIC50 in assay [1] and in assay [2] was below 5.00 each time.
As to `N#Cc1ccc(NC(=O)c2ccc(-c3ccccc3)cc2O)cc1`, the pIC50 was 6.15 in assay [1] and 6.39 in assay [2].
With `N#Cc1ccc2nc(-c3ccccc3O)[nH]c2c1`, the pIC50 in assay [1] and in assay [2] was below 5.00 in each case.
Regarding `N#Cc1ccc(NS(=O)(=O)c2cc(F)ccc2O)cc1`, the pIC50 in assay [1] and in assay [2] was below 5.00 each time.
In the case of `N#Cc1ccc(NC(=O)c2ccc3ccccc3c2O)cc1`, the pIC50 in assay [1] is 5.47; in assay [2], 5.57.
Take `N#Cc1ccc(NC(=O)c2ccc(Br)cc2O)cc1`: the pIC50 in assay [1] is 5.92; in assay [2], 5.84.
On to `COc1cc2ccccc2cc1C(=O)Nc1ccc(C#N)cc1`, for which the pIC50 in assay [1] and in assay [2] was below 5.00 in each case.
Regarding `N#Cc1ccc(NC(=O)c2ccccc2O)cc1`, the pIC50 in assay [1] is 5.34; in assay [2] it was 5.27.
The matching figures for `Cc1ccc(C(=O)Nc2ccc(C#N)cc2)c(O)c1`: 5.62 and 5.59.
Take `N#Cc1ccc(NC(=O)c2ccc(C(F)(F)F)cc2O)cc1`: the pIC50 in assay [1] was 5.99; in assay [2], 5.84.
Taken in the same sequence, the figures for `N#Cc1ccc(NC(=O)c2cc(Cl)c(-c3ccccc3)cc2O)cc1` were 6.28 and 6.32.
Take `CN(C(=O)c1cc(F)ccc1O)c1ccc(C#N)cc1`: the pIC50 in assay [1] and in assay [2] was below 5.00 throughout.
For the compound `N#Cc1ccc(NC(=O)c2cccc(F)c2O)cc1`, the pIC50 was 5.27 in assay [1] and 5.01 in assay [2].
Regarding `N#Cc1cccc(NC(=O)c2cc(F)ccc2O)c1`, the negative logarithm of the IC50 (pIC50) was 5.11 in assay [1] and 5.04 in assay [2].
With `N#Cc1ccc(NC(=O)c2cc(-c3ccncc3)ccc2O)cc1`, the pIC50 in assay [1] is 5.27; in assay [2] it was 5.10.
